Data published in ChEMBL document CHEMBL1275292, “Design and synthesis of bioactive adamantanaminoalcohols and adamantanamines” (Eur J Med Chem, 2010).
Active and inactive are the calls of the source. The rule behind the calls is not given here.

What was measured:
[1] = system: H3N2 subtype; assay: Antiviral activity against Influenza A virus (A/Hong Kong/7/1987(H3N2)) infected in MDCK cells assessed as inhibition of virus-induced cytopathogenicity at 500 uM by MTS assay; type: functional, organism-based
[2] = Cytotoxicity against MDCK cells by MTS assay; type: cell-based, Canis lupus familiaris; details: dog
[3] = system: Trypanosoma brucei; assay: Antiparasitic activity against Trypanosoma brucei 427 bloodstream forms assessed as inhibition of parasite growth after 48 hrs; type: functional, organism-based
Summary of the method: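 Bloodstream-form T. brucei strain 427 were grown at 37 °C and pH 7.4 in modified Iscove's medium, in 4 ml cultures for 48 h across a drug range of 0.1 to 25. Cell densities were counted by hemocytometer and growth was expressed as % of untreated controls. IC50 and IC90 were derived from these counts, as mean ± SD of three experiments.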

[4] = system: H3N2 subtype; assay: Antiviral activity against Influenza A virus (A/Hong Kong/7/1987(H3N2)) infected in MDCK cells assessed as inhibition of virus-induced cytopathogenicity by MTS assay; type: functional, organism-based
Summary of the method: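 MDCK cells infected with influenza A/HK/7/87 (H3N2), whose M2 carries serine at position 31. Virus-induced cytopathic effect was read after multiple replication cycles at 72 h post infection by microscopic scoring and by a colorimetric formazan MTS cell-viability assay. EC50 is the concentration giving 50% inhibition of CPE by MTS. Compounds were tested as hydrochlorides, aminoalcohols as free bases. Values are mean ± SD with the number of independent determinations.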

[5] = system: Trypanosoma brucei; assay: Antiparasitic activity against Trypanosoma brucei 427 bloodstream forms assessed as inhibition of parasite growth at 5 ug/mL after 48 hrs; type: functional; details: Trypanosoma brucei, 427, 48 h; read-out: GI
[6] = Selectivity index, ratio of MCC for MDCK cells to EC50 for Influenza A virus (A/Hong Kong/7/1987(H3N2)); type: toxicity, cell-based; details: dog, read-out: Selectivity Index
[7] = Trypanosoma brucei, 427, 48 h, read-out: IC50

| Compound | inhibition [1] | MCC [2] [µM] | IC90 ([3]; Trypanosoma brucei, 427, 48 h) [µM] | IC50 [3, 7] [µM] | EC50 [4] [µM] | IC50 [3] | inhibition of growth at 5 µg/mL [5] [%] | selectivity ratio [6] |
| --- | --- | --- | --- | --- | --- | --- | --- | --- |
| NC1C2CC3CC(C2)CC1(c1ccccc1)C3 (centres undefined) | inactive | 218 | > 20 | 11.1 | – | – | – | – |
| NC(=O)c1ncn([C@@H]2O[C@H](CO)[C@@H](O)[C@H]2O)n1 [RIBAVIRIN] | – | – | – | – | 8.7 | – | – | – |
| CN(C)CCCC12CC3CC(CC(C3)C1N)C2 (centres undefined) | inactive | > 200 | – | – | – | Not Active | 30 | – |
| NC1(CO)C2CC3CC(C2)CC1C3 (centres undefined) | – | > 459 | 18.2 | 9.4 | 1.46 | – | – | > 314 |
| CN(C)CCCC12CC3CC(CC(C3)C1O)C2 (centres undefined) | inactive | > 250 | 1.8 | 0.84 | – | – | – | – |
| NCCC12CC3CC(CC(C3)C1O)C2 (centres undefined) | – | 512 | – | – | 8.6 | Not Active | 30 | 60 |
| NCC1(CO)C2CC3CC(C2)CC1C3 (centres undefined) | – | 87 | – | – | 0.34 | Not Active | 30 | 256 |
| OC1(C2CCCCN2)C2CC3CC(C2)CC1C3 (centres undefined) | inactive | 208 | – | – | – | Not Active | 30 | – |
| NCC1(O)C2CC3CC(C2)CC1C3 (centres undefined) | inactive | – | – | – | – | Not Active | 30 | – |
| NCCC1(O)CC2CC3CC(C2)C1C3 (centres undefined) | – | 512 | – | – | 7.68 | Not Active | 30 | 67 |
| CC(N)C12CC3CC(CC(C3)C1)C2 (centres undefined) [RIMANTADINE] | – | > 100 | 14 | – | ≤ 0.362 | – | – | > 276 |
| CN(C)CCC[C@]1(O)CC2CC3CC(C2)C1C3 (some centres undefined) | inactive | > 250 | 1.7 | 0.84 | – | – | – | – |
| NC1CC2CC3CC(C2)C1C3 (centres undefined) | – | 107 | – | – | 1.5 | Not Active | 30 | 69 |
| CNC1(c2ccccn2)C2CC3CC(C2)CC1C3 (centres undefined) | inactive | 264 | > 25 | 24.6 | – | – | – | – |
| NCCC1(O)C2CC3CC(C2)CC1C3 (centres undefined) | – | 17 | – | – | 6.24 | Not Active | 30 | 3 |
| CNC(CN)C12CC3CC(CC(C3)C1)C2 (centres undefined) | inactive | 404 | 7.8 | 5.2 | – | – | – | – |
| NC12CC3CC(CC(C3)C1)C2 [AMANTADINE] | – | > 100 | – | – | 2 | – | – | > 51 |
